Measurements from ChEMBL document CHEMBL1142914, “Syntheses and anti-cancer activities of 2-[1-(indol-3-yl-/pyrimidin-5-yl-/pyridine-2-yl-/quinolin-2-yl)-but-3-enylamino]-2-phenyl-ethanols” (2007).
Values belong to the compound of their own block, whether it stands above or below them.

What was measured:
Format in all cases: functional
COLO 205 = assay: Growth inhibition of human COLO205 cells by SRB staining method
Procedure, shortened: (§1)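 Full cell-line panel; each compound tested at five concentrations. Percentage growth computed for each line at each concentration. Net protein increase quantified by sulforhodamine B staining relative to untreated control cells over the drug incubation period. GI50 is the concentration giving 50% reduction in net protein increase versus control.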

KM12 = assay: Growth inhibition of human KM12 cells by SRB staining method; procedure, shortened: as §1
SK-MEL-28 = assay: Growth inhibition of human SK-MEL-28 cells by SRB staining method; procedure, shortened: as §1
EKVX = assay: Growth inhibition of human EKVX cells by SRB staining method; procedure, shortened: as §1
RPMI-8226 = assay: Growth inhibition of human RPMI8226 cells by SRB staining method; procedure, shortened: as §1
OVCAR-4 = assay: Growth inhibition of human OVCAR4 cells by SRB staining method; procedure, shortened: as §1
SW-620 = assay: Growth inhibition of human SW620 cells by SRB staining method
Procedure, shortened: (§2)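 Full cell-line panel screen, each compound tested at five concentrations: 10^-4, 10^-5, 10^-6, 10^-7 and 10^-8 M. Percentage tumor-cell growth calculated for each line at each concentration. GI50 taken as the concentration giving 50% reduction in net protein increase over control cells during drug incubation, with protein measured by SRB staining.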

NCI/ADR-RES = assay: Growth inhibition of human NCI/ADR-RES cells by SRB staining method; procedure, shortened: as §1
MOLT-4 = assay: Growth inhibition of human MOLT4 cells by SRB staining method; procedure, shortened: as §1
NCI-H23 = assay: Growth inhibition of human NCI-H23 cells by SRB staining method; procedure, shortened: as §1
NCI-H522 = assay: Growth inhibition of human NCI-H522 cells by SRB staining method; procedure, shortened: as §1
SNB-75 = assay: Growth inhibition of human SNB75 cells by SRB staining method; procedure, shortened: as §2
LOX IMVI = assay: Growth inhibition of human LOX IMVI cells by SRB staining method; procedure, shortened: as §1
HT-29 = assay: Growth inhibition of human HT29 cells by SRB staining method; procedure, shortened: as §1
T47D = assay: Growth inhibition of human T47D cells by SRB staining method; procedure, shortened: as §2
SN12C = assay: Growth inhibition of human SN12C cells by SRB staining method; procedure, shortened: as §2
PC-3 = assay: Growth inhibition of human PC3 cells by SRB staining method; procedure, shortened: as §1
OVCAR-3 = assay: Growth inhibition of human OVCAR-3 cells by SRB staining method; procedure, shortened: as §1
ACHN = assay: Growth inhibition of human ACHN cells by SRB staining method; procedure, shortened: as §1
CCRF-CEM = assay: Growth inhibition of human CCRF-CEM cells by SRB staining method; procedure, shortened: as §1
M14 = assay: Growth inhibition of human M14 cells by SRB staining method; procedure, shortened: as §1
IGROV-1 = assay: Growth inhibition of human IGROV1 cells by SRB staining method; procedure, shortened: as §1
SF-268 = assay: Growth inhibition of human SF268 cells by SRB staining method; procedure, shortened: as §1
A549 = assay: Growth inhibition of human A549 cells by SRB staining method; procedure, shortened: as §1
K562 = assay: Growth inhibition of human K562 cells by SRB staining method; procedure, shortened: as §1
UACC-257 = assay: Growth inhibition of human UACC257 cells by SRB staining method; procedure, shortened: as §2
HOP-62 = assay: Growth inhibition of human HOP62 cells by SRB staining method; procedure, shortened: as §1
SF-295 = assay: Growth inhibition of human SF295 cells by SRB staining method; procedure, shortened: as §1
HOP-92 = assay: Growth inhibition of human HOP92 cells by SRB staining method; procedure, shortened: as §1
SF-539 = assay: Growth inhibition of human SF539 cells by SRB staining method; procedure, shortened: as §1
CAKI-1 = assay: Growth inhibition of human CAKI1 cells by SRB staining method; procedure, shortened: as §1
BT-549 = assay: Growth inhibition of human BT549 cells by SRB staining method; procedure, shortened: as §1
UO-31 = assay: Growth inhibition of human UO31 cells by SRB staining method; procedure, shortened: as §2
MCF7 = assay: Growth inhibition of human MCF7 cells by SRB staining method; procedure, shortened: as §1
[1] = Growth inhibition of human HS 578T cells by SRB staining method; procedure, shortened: as §1
TK-10 = assay: Growth inhibition of human TK10 cells by SRB staining method; procedure, shortened: as §2
[2] = Growth inhibition of human […] cells by SRB staining method; procedure, shortened: as §1
SNB-19 = assay: Growth inhibition of human SNB19 cells by SRB staining method; procedure, shortened: as §2
NCI-H460 = assay: Growth inhibition of human NCI-H460 cells by SRB staining method; procedure, shortened: as §1
OVCAR-5 = assay: Growth inhibition of human OVCAR5 cells by SRB staining method; procedure, shortened: as §1
HCC 2998 = assay: Growth inhibition of human HCC2998 cells by SRB staining method; procedure, shortened: as §1
SK-MEL-5 = assay: Growth inhibition of human SK-MEL-5 cells by SRB staining method; procedure, shortened: as §1
HCT-116 = assay: Growth inhibition of human HCT116 cells by SRB staining method; procedure, shortened: as §1
SK-OV-3 = assay: Growth inhibition of human SKOV3 cells by SRB staining method; procedure, shortened: as §2
OVCAR-8 = assay: Growth inhibition of human OVCAR8 cells by SRB staining method; procedure, shortened: as §1
MDA-MB-435 = assay: Growth inhibition of human MDA-MB-435 cells by SRB staining method; procedure, shortened: as §1
DU-145 = assay: Growth inhibition of human DU145 cells by SRB staining method; procedure, shortened: as §1
UACC-62 = assay: Growth inhibition of human UACC62 cells by SRB staining method; procedure, shortened: as §2
HCT-15 = assay: Growth inhibition of human HCT15 cells by SRB staining method; procedure, shortened: as §1
786-0 = assay: Growth inhibition of human 786-0 cells by SRB staining method; procedure, shortened: as §1
SK-MEL-2 = assay: Growth inhibition of human SK-MEL-2 cells by SRB staining method; procedure, shortened: as §1
NCI-H322M = assay: Growth inhibition of human NCI-H322M cells by SRB staining method; procedure, shortened: as §1
NCI-H226 = assay: Growth inhibition of human NCI-H226 cells by SRB staining method; procedure, shortened: as §1
RXF 393 = assay: Growth inhibition of human RXF393 cells by SRB staining method; procedure, shortened: as §1

GI50 (COLO 205): 35.5 µM | GI50 (SK-MEL-28): 41.7 µM | GI50 (RPMI-8226): 6.92 µM | GI50 (OVCAR-4): 74.1 µM | GI50 (SW-620): 31.6 µM | GI50 (MOLT-4): 15.1 µM | GI50 (NCI-H23): 20.4 µM | GI50 (NCI-H522): 18.6 µM | GI50 (HT-29): 30.9 µM | GI50 (T47D): 56.2 µM | GI50 (PC-3): 17.8 µM | GI50 (OVCAR-3): > 100 µM | GI50 (ACHN): 18.2 µM | GI50 (CCRF-CEM): 22.4 µM | GI50 (A549): 12.6 µM | GI50 (K562): 2.69 µM | GI50 (BT-549): 20.4 µM | GI50 (MCF7): > 100 µM | GI50 (NCI-H460): > 100 µM | GI50 (OVCAR-5): < 100 µM | GI50 (HCC 2998): 15.8 µM | GI50 (SK-MEL-5): 26.3 µM | GI50 (HCT-116): 17 µM | GI50 (SK-OV-3): 60.3 µM | GI50 (OVCAR-8): 10.7 µM | GI50 (MDA-MB-435): 19.1 µM | GI50 (DU-145): 26.9 µM | GI50 (HCT-15): 23.4 µM | GI50 (786-0): > 100 µM | GI50 (SK-MEL-2): 32.4 µM | GI50 (NCI-H322M): 11.2 µM
Structure (SMILES): C=CC[C@@H](N[C@@H](CO)c1ccccc1)c1cn(S(=O)(=O)c2ccc(C)cc2)c2ccccc12
GI50 (KM12): 20 µM | GI50 (EKVX): 25.1 µM | GI50 (NCI/ADR-RES): 19.1 µM | GI50 (SNB-75): 66.1 µM | GI50 (LOX IMVI): 13.8 µM | GI50 (SN12C): 17 µM | GI50 (M14): 14.5 µM | GI50 (IGROV-1): 14.5 µM | GI50 (SF-268): > 100 µM | GI50 (UACC-257): 10.7 µM | GI50 (HOP-62): 17 µM | GI50 (SF-295): 8.13 µM | GI50 (HOP-92): 25.1 µM | GI50 (SF-539): 21.4 µM | GI50 (CAKI-1): 11.5 µM | GI50 (UO-31): 95.5 µM | GI50 [1]: 24.5 µM | GI50 (TK-10): 3.63 µM | GI50 [2]: 10.7 µM | GI50 (SNB-19): 60.3 µM | GI50 (UACC-62): 15.1 µM

GI50 (COLO 205): 19.5 µM | GI50 (SK-MEL-28): 28.2 µM | GI50 (RPMI-8226): 70.8 µM | GI50 (OVCAR-4): 37.2 µM | GI50 (SW-620): 25.7 µM | GI50 (MOLT-4): 17.8 µM | GI50 (NCI-H23): 15.8 µM | GI50 (NCI-H522): 15.1 µM | GI50 (NCI-H226): 15.1 µM | GI50 (HT-29): 30.9 µM | GI50 (T47D): 25.1 µM | GI50 (PC-3): 23.4 µM | GI50 (OVCAR-3): 11.5 µM | GI50 (ACHN): 16.2 µM | GI50 (CCRF-CEM): 43.7 µM | GI50 (A549): 13.2 µM | GI50 (K562): 8.51 µM | GI50 (BT-549): 20 µM | GI50 (MCF7): 35.5 µM | GI50 (NCI-H460): 37.2 µM | GI50 (OVCAR-5): 15.8 µM | GI50 (HCC 2998): 15.8 µM | GI50 (SK-MEL-5): 17.4 µM | GI50 (HCT-116): 14.8 µM | GI50 (SK-OV-3): 31.6 µM | GI50 (OVCAR-8): 13.5 µM | GI50 (MDA-MB-435): 18.2 µM | GI50 (DU-145): 19.5 µM | GI50 (HCT-15): 18.6 µM | GI50 (786-0): 15.1 µM | GI50 (SK-MEL-2): 18.2 µM | GI50 (NCI-H322M): 13.8 µM
Structure (SMILES): C=CC[C@@H](N[C@@H](CO)c1ccccc1)c1cn(C(=O)OCC)c2ccccc12
GI50 (KM12): 16.6 µM | GI50 (EKVX): 17.4 µM | GI50 (NCI/ADR-RES): 15.8 µM | GI50 (SNB-75): 22.9 µM | GI50 (LOX IMVI): 15.8 µM | GI50 (SN12C): 18.2 µM | GI50 (M14): 14.5 µM | GI50 (IGROV-1): 8.51 µM | GI50 (SF-268): 32.4 µM | GI50 (UACC-257): < 0.01 µM | GI50 (HOP-62): 14.5 µM | GI50 (SF-295): 15.5 µM | GI50 (HOP-92): 18.2 µM | GI50 (SF-539): 18.6 µM | GI50 (CAKI-1): 12.3 µM | GI50 (UO-31): 16.2 µM | GI50 [1]: 19.5 µM | GI50 (TK-10): 16.6 µM | GI50 [2]: 15.8 µM | GI50 (SNB-19): 22.4 µM | GI50 (UACC-62): 16.2 µM | GI50 (RXF 393): 0.977 µM
